Measurements from paper PMC8092417 (Anti-cancer drugs, 2020).

Key:
TU-BcX-4IC cells [1] = experiment: Crystal violet staining, cells remaining / viability dose-response; assay type: cell-based, human; conditions: 1 μM, 72 hours
BT549 cells = experiment: Transwell migration assay; assay type: cell-based, human; conditions: BT549, pretreated 1 μM 72 hours, 24 hours migration
Procedure, shortened: (§1)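 Cells were pretreated 72 h with test compound (1 μM) or DMSO, and viable cells were then seeded into transwell chambers for 24 h. Non-migrated cells were removed. Migrated cells were fixed, crystal violet-stained, imaged by brightfield and counted. Counts were normalized to DMSO per cell line; triplicate experiments.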

TU-BcX-4IC cells [2] = experiment: Transwell migration assay; assay type: cell-based, human; conditions: pretreated 1 μM 72 hours, 24 hours migration
Procedure, shortened: as §1

BT-549 cells = experiment: qRT-PCR of epithelial and mesenchymal genes; assay type: cell-based, human; conditions: BT-549, 1 μM, 72 hours
Procedure, shortened: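 Cells were treated 72 h with test compound (1 μM) or DMSO. Total RNA was column-isolated and checked for quantity and quality by absorbance (260, 280 nm). Then 2 μg total RNA was reverse-transcribed and gene expression measured by qRT-PCR.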

TU-BcX-49S cells = experiment: qRT-PCR of epithelial and mesenchymal genes; assay type: cell-based, human
TU-BcX-49S tumors = experiment: qRT-PCR of ex vivo treated PDX tumor pieces; assay type: cell-based, human; conditions: TU-BcX-49S tumor pieces, 1 μM, 72 hours
[3] = test system: HLA+CD44+CD24- cancer stem cells of TU-BcX-4IC-implanted mice; experiment: Flow cytometry for circulating cancer stem cells in peripheral blood; assay type: in vivo, SCID/Beige mice; conditions: 25 mg/kg bid, vs DMSO vehicle
Procedure, shortened: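 Female SCID/Beige mice (n=5/group) carried TU-BcX-4IC tumor implants (3 × 3 mm) in the mammary fat pads and received i.p. test compound or DMSO vehicle twice daily for 15 days. Intracardiac blood was stored in EDTA […], RBC-lysed ([…] NH4Cl, pH 7.2–7.4), Fc-blocked, and stained with anti-human CD24, EpCAM and CD44. At least 5000 events were analyzed; n=4 mice/group; mean ± SEM.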

TU-BcX-4IC M2 spheres = experiment: In vivo inoculation of pre-treated spheres, tumorigenesis and metastasis; set-up: species or system SCID/Beige mice; conditions: 100,000 cells per injection
Procedure, shortened: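 TU-BcX-4IC M2 spheres were pre-exposed to test compound (1 μM) or DMSO for 72 h under low attachment. Spheres were dissociated to single cells with TrypLE, and only trypan blue-excluding viable cells were used. 100,000 cells/injection went bilaterally into the mammary fat pad of SCID/Beige mice (5/group). Tumours were measured biweekly by caliper, then resected. Mice were killed 20 days later, and lungs and livers were formalin-fixed, paraffin-embedded and H&E-stained for metastases.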

PLK1 = PLK1 (Homo sapiens, UniProt P53350); experiment: Kinase inhibition assay; assay type: biochemical; conditions: 1 μM
NEK2 = target: T1, NEK2 (Homo sapiens, UniProt P51955); experiment: Kinase inhibition assay; assay type: biochemical; conditions: 1 μM
T1 sequence (P51955 1-445): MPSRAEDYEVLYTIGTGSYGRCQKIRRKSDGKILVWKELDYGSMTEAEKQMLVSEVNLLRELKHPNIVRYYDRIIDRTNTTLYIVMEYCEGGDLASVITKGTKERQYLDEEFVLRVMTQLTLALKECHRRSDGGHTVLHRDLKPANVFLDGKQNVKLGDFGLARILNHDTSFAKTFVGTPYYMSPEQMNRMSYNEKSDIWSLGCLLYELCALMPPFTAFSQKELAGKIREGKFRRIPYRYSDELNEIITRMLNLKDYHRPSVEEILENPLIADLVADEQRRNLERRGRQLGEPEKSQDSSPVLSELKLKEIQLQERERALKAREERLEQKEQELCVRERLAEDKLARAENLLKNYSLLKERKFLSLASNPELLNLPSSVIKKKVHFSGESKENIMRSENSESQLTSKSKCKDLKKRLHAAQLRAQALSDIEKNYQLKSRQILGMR

[4] = TU-BcX-4IC M2 spheres pre-treated 1 μM 72 hours

Chain of PLK1 (P53350 whole entry): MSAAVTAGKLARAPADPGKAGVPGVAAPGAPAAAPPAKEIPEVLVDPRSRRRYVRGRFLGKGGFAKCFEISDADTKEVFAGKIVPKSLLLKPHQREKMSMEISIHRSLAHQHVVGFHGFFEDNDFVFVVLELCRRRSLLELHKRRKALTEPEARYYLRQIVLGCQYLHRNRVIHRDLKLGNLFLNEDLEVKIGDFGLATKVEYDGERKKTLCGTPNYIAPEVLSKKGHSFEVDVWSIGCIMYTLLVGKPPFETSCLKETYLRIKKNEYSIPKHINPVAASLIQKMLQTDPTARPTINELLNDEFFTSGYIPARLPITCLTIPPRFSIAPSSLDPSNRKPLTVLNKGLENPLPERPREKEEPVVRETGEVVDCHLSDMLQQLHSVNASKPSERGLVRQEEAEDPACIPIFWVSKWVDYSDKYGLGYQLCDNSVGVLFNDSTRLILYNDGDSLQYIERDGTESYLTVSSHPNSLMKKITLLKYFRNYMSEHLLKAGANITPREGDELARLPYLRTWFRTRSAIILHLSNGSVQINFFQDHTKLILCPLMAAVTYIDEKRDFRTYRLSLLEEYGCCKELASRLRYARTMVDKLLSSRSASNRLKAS

C[C@@H](Oc1cc(-n2cnc3ccc(NC(=O)NC(C)(C)C)cc32)sc1C(N)=O)c1ccccc1Cl [GSK346294A]
Number of cells remaining compared to DMSO controls (TU-BcX-4IC cells [1]): decreased the number of cells remaining
Transwell cell migration (BT549 cells): most suppressive effects on cell migration
Transwell cell migration (TU-BcX-4IC cells [2]): most suppressive effects on cell migration
CDH1 mRNA expression (BT-549 cells): significantly reduced CDH1 mRNA expression
MMP9 mRNA expression (BT-549 cells): Neither GSK346294A nor GSK448459A affected MMP9 expression
SNAI1 mRNA expression (BT-549 cells): no significant effects on SNAI1 expression
cFOS mRNA expression (BT-549 cells): suppressive effects in all three TNBC cell lines, although not significantly
cFOS mRNA expression (TU-BcX-49S cells): Neither GSK346294A nor GSK448459A suppressed cFOS mRNA expression
CDH1 mRNA expression (TU-BcX-49S cells; compared to DMSO controls): increased CDH1 expression
CDH1 mRNA expression (TU-BcX-49S tumors): increased epithelial markers CDH1 mRNA expression
CSC populations in peripheral blood [3]: suppressed the CSC populations in the peripheral blood of mice implanted with TU-BcX-4IC tumors, although not significantly
Area of liver metastases (TU-BcX-4IC M2 spheres; [4]): did not suppress
Area of lung metastasis (TU-BcX-4IC M2 spheres; [4]): suppressed area of lung metastasis
Total number of lung lesions (TU-BcX-4IC M2 spheres; [4]): significantly suppresses total number of lesions
Tumor formation of pre-treated spheres (TU-BcX-4IC M2 spheres; [4]): significantly suppressed tumor formation
Number of liver metastases (TU-BcX-4IC M2 spheres; TU-BcX-4IC MS2 spheres pre-treated 1 μM 72 hours): did not suppress
Activity against PLK1 (PLK1): strong activity
Binding activity to NEK2 (NEK2): 5%
